Reference: publication PMC8122083 (ACS infectious diseases, 2021)
In brackets after ≈: the same amount, converted by molar mass. Where two headings read alike, the source gives them in different places.

Columns and labels:
[1] = test system: H. pylori SS1; experiment: H. pylori IC50 dose response; assay type: cell-based; conditions: for IC50: Helicobacter pylori, SS1, read-out: H. pylori SS1 pIC50 (converted)
[2] = test system: H. pylori HM-274 resistant isolates; experiment: MIC of spontaneous resistant mutants of H. pylori HM-274; assay type: cell-based; conditions: two spontaneous mutants selected at twice the MIC of 28
[3] = Cytotoxicity assay; assay type: cell-based; conditions: human, FaDu cells
How it was run: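 FaDu cells, maintained per ATCC protocols, were seeded in EMEM with 10% FBS at 3 x 10^5 cells/ml and grown 24 h at 37°C, 5% CO2. Medium was replaced with two-fold serial dilutions of test compound in fresh medium for 72 h, then with FBS-free EMEM plus resazurin (final 0.15 mM) for 3-5 h. Fluorescence read at ex 540/em 590 nm. IC50 fitted from percent inhibition versus growth controls, converted to pIC50, and reported as mean ± S.E.M.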

[4] = test system: panel of representative Gram-negative and Gram-positive species, including commensals; experiment: MIC against panel of representative Gram-negative and Gram-positive species; assay type: cell-based
[5] = test system: H. pylori ATCC 43504; experiment: H. pylori IC50 dose response; assay type: cell-based; conditions: for IC50: Helicobacter pylori
[6] = test system: H. pylori; experiment: H. pylori IC50 of high-throughput screening hits; assay type: cell-based; conditions: Helicobacter pylori, read-out: H. pylori IC50
[7] = test system: H. pylori; experiment: H. pylori murine infection model; assay type: in vivo, mouse; conditions: compared to metronidazole control
[8] = test system: H. pylori SS1; experiment: ex vivo H. pylori infection model; parameters: species or system mouse; conditions: 0.6 μg/mL (1.6μM), 24 hours
[9] = Solubility; assay type: physicochemical
[10] = Mouse pharmacokinetics; assay type: in vivo, mice
[11] = test system: H. pylori; conditions: cited from earlier work
[12] = ATCC43504, read-out: H. pylori ATCC 43504 pIC50 (converted)

OC[C@H](Nc1ncnc2sc(-c3ccccc3)cc12)c1ccccc1 [Compound 28, (R)-2-phenyl-2-((6-phenylthieno[2,3-d]pyrimidin-4-yl)amino)ethan-1-ol]
IC50 [1]: 10 nM | MIC of resistant isolates relative to wildtype [2]: 8 fold | IC50 at 72 h [3]: < 20000 nM | MIC [4]: ≥ 16 µg/mL | IC50 ([5]; ATCC43504): 23 nM | IC50 [5, 12]: 25.1 nM

OCCCNc1ncnc2sc(-c3ccccc3)cc12 [Compound 1, 3-((6-phenylthieno[2,3-d]pyrimidin-4-yl)amino)propan-1-ol]
IC50 [1]: 1580 nM | IC50 [6]: 1550 nM | IC50 at 72 h [3]: 126000 nM | IC50 [5, 12]: 1580 nM

COc1ccc(C(CO)Nc2ncnc3sc(-c4ccccc4)cc23)cc1 (stereo not drawn) [Compound 25, 2-(4-methoxyphenyl)-2-((6-phenylthieno[2,3-d]pyrimidin-4-yl)amino)ethan-1-ol]
efficacy in H. pylori murine infection model ([7]; 25 mg/kg (IP)): did not show efficacy | efficacy in H. pylori murine infection model ([7]; 50 mg/kg (IP)): did not show efficacy | efficacy in H. pylori murine infection model ([7]; 50 mg/kg (PO)): did not show efficacy | IC50 [1]: 20 nM | fold increase in potency ([1]; SS1 (stated for both strains), lead compounds relative to hits): > 69 fold | effectiveness in ex vivo model [8]: highly effective | samples with colony counts below the limit of detection ([8]; 10 samples): 6 of the 10 | solubility [9]: 1 µM (≈ 0.377 µg/mL) | exposure upon oral dosing ([10]; mice, oral (PO), compared with IP): lower exposure | AUC ([10]; mouse, plasma, ip, 50 mg/kg): 31900 ng·h/mL | IC50 at 72 h [3]: 398000 nM | MIC [4]: ≥ 16 µg/mL | fold increase in potency ([5]; ATCC 43504 (stated for both strains), lead compounds relative to hits): > 69 fold | IC50 ([5]; ATCC43504): 21 nM | IC50 [5, 12]: 20 nM

COc1ccc([C@H](CO)Nc2ncnc3sc(-c4ccccc4)cc23)c(F)c1 [Compound 29, (R)-2-(2-fluoro-4-methoxyphenyl)-2-((6-phenylthieno[2,3-d]pyrimidin-4-yl)amino)ethan-1-ol]
IC50 [1]: 12.6 nM | IC50 at 72 h [3]: 31600 nM | MIC [4]: ≥ 16 µg/mL | IC50 [5, 12]: 20 nM

CC[C@H]1OC(=O)[C@H](C)[C@@H](O[C@H]2C[C@@](C)(OC)[C@@H](O)[C@H](C)O2)[C@H](C)[C@@H](O[C@@H]2O[C@H](C)C[C@H](N(C)C)[C@H]2O)[C@](C)(OC)C[C@@H](C)C(=O)[C@H](C)[C@@H](O)[C@]1(C)O [clarithromycin]
H. pylori minimum inhibitory concentration (MIC) [11]: 0.008 µg/mL
